Reference: ChEMBL document CHEMBL4825777, “Tripeptides as Integrin-Linked Kinase Modulating Agents Based on a Protein-Protein Interaction with α-Parvin” (ACS Med Chem Lett, 2021)
Each block holds one compound with its values, some of them ahead of it. Activity calls are given as the source filed them. The rule behind the calls is not given here. Non-standard residues stand in square brackets, D forms with d. Residues, ends and D or L forms follow the SMILES beside them. 2Nal = N[C@@H](Cc1ccc2ccccc2c1)C(=O)O

What was measured:
[1] = biological target: T1, Scaffold protein ILK (Homo sapiens) (UniProt Q13418); experiment: Induction of ILK (unknown origin)
T1 sequence (whole entry): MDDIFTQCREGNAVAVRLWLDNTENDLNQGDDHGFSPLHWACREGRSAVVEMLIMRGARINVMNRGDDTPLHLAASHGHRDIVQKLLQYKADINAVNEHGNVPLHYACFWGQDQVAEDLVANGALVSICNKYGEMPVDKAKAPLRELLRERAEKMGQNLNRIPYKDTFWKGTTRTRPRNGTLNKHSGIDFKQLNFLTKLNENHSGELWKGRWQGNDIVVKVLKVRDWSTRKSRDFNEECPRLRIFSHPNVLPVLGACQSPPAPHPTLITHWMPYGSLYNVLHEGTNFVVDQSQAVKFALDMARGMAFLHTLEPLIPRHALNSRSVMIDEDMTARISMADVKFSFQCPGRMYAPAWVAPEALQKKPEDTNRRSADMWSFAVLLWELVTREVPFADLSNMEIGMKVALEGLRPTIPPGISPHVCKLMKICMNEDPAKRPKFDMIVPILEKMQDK

Mesangial cell [2] = experiment: Induction of F-actin polymerization in human mesangial cells ILK siRNA assessed as increase in phalloidin content at 50 uM measured after 24 hrs by Alexa 568-phalloidin based confocal microscopy relative to control; conditions: filed as activator
Outline: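 Human mesangial cells transfected with ILK siRNA, or scrambled siRNA as transfection control; cells then held in buffer (control) or compound at 50 μM for 24 h. Stained with Alexa 568 phalloidin and imaged by confocal microscopy. F-actin quantified in three independent assays; mean ± SEM as percentage vs control, p < 0.05 vs control.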

[3] = Cytotoxicity against human mesangial cells assessed as reduction in cell viability at 1 to 100 uM incubated for 24 hrs by MTT assay; format: cell-based; conditions: dose 1-100 µM
Mesangial cell [4] = experiment: Induction of F-actin polymerization in human mesangial cells assessed as increase in F-actin levels measured after 24 hrs by Alexa 568-phalloidin based confocal microscopy
Outline: (§1)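 Human mesangial cells incubated 24 h with compound at 50 μM, or with buffer as control. Cells stained with Alexa 568 phalloidin and F-actin examined by confocal microscopy. F-actin amount measured in three independent assays; mean ± SEM expressed as percent of control values; p < 0.05 vs control.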

[5] = biological target: T1, Scaffold protein ILK (Homo sapiens); experiment: Modulation of ILK in human mesangial cells assessed as reduction in AKT phosphorylation at Ser473 residue at 50 uM measured upto 90 mins by Western blot analysis; format: cell-based; conditions: Mesangial cell, time min <=90
[6] = biological target: T1, Scaffold protein ILK (Homo sapiens); experiment: Modulation of ILK in human mesangial cells assessed as reduction in GSK-3beta phosphorylation at ser9 residue at 50 uM measured upto 90 mins by Western blot analysis; format: cell-based; conditions: Mesangial cell, time min <=90
Mesangial cell [7] = experiment: Induction of F-actin polymerization in human mesangial cells assessed as F-actin levels at 50 uM measured after 24 hrs by Alexa 568-phalloidin based confocal microscopy; conditions: filed as activator; outline: as §1
[8] = biological target: T1, Scaffold protein ILK (Homo sapiens); experiment: Inhibition of ILK (unknown origin)

Compound: COC(=O)[C@@H](NC(=O)[C@H](Cc1ccccc1)NC(=O)[C@H](C)NC(C)=O)C(C)C (Ac-Ala-Phe-Val-OMe)
Activity [1]: inactive
Activity (Mesangial cell [2]): 59%
Activity [3]: Non-Toxic

Compound: COC(=O)[C@@H](NC(=O)[C@H](C)NC(=O)[C@H](Cc1ccc(O)cc1)NC(C)=O)C(C)C (Ac-Tyr-Ala-Val-OMe)
Activity [1]: inactive

Compound: COC(=O)[C@H](CO)NC(=O)[C@H](Cc1ccc2ccccc2c1)NC(=O)[C@H](Cc1ccc(O)cc1)NC(C)=O (Ac-Tyr-[2Nal]-Ser-OMe)
Activity [1]: inactive
inhibition [8]: Active

Compound: COC(=O)[C@@H](NC(=O)[C@H](Cc1ccc2ccccc2c1)NC(=O)[C@H](Cc1ccc(O)cc1)NC(C)=O)C(C)C (Ac-Tyr-[2Nal]-Val-OMe)
Activity [1]: inactive
inhibition [8]: Active

More lines, main results first:

Activity [1]: inactive
Compound: COC(=O)[C@H](C)NC(=O)[C@H](Cc1ccccc1)NC(=O)[C@H](Cc1ccc(O)cc1)NC(C)=O (Ac-Tyr-Phe-Ala-OMe)

Activity [1]: inactive
Compound: COC(=O)[C@H](CO)NC(=O)[C@H](Cc1ccccc1)NC(=O)[C@H](Cc1ccc(O)cc1)NC(C)=O (Ac-Tyr-Phe-Ser-OMe)

Activity [1]: inactive
Compound: CC(=O)N[C@@H](Cc1ccc(O)cc1)C(=O)N[C@@H](Cc1ccccc1)C(=O)N[C@H](C(=O)O)C(C)C (Ac-Tyr-Phe-Val-OH)
Activity (Mesangial cell [4]): inactive

Activity [5]: inactive
Activity [1]: inactive
Activity [6]: inactive
Compound: COC(=O)[C@@H](NC(=O)[C@H](Cc1ccccc1)NC(=O)[C@H](Cc1ccc(O)cc1)NC(C)=O)C(C)C (Ac-Tyr-Phe-Val-OMe)
Activity (Mesangial cell [2]): 100%
Activity (Mesangial cell [7]): Active
Activity [3]: Non-Toxic
